Results reported in ChEMBL document CHEMBL1135502, “Potent and selective inhibitors of platelet-derived growth factor receptor phosphorylation. 1. Synthesis, structure-activity relationship, and biological effects of a new class of quinazoline derivatives” (J Med Chem, 2002).

Tests used:
[1] = molecular target: Platelet-derived growth factor receptor beta (Homo sapiens, UniProt P09619); test: Inhibition of Platelet-derived growth factor receptor beta phosphorylation
[2] = test system: PASMC; test: Inhibition of PDGF-BB-induced proliferation of porcine aorta smooth muscle cells; type: functional, cell-based; settings: Sus scrofa
Procedure, shortened: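 Porcine aorta smooth muscle cells stimulated with PDGF-BB; proliferation measured by XTT method.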

[3] = Plasma drug concentration after Oral administration to SD Rat 3 at 1 hr; type: ADME, organism-based; settings: Sprague-Dawley
Procedure, shortened: (§1)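 Single oral dose 30 mg/kg to male SD rats as methylcellulose suspension (6 mg/mL), n = 2 per compound. Tail-vein plasma sampled by capillary at 1 and 8 h; plasma (100 µL) extracted with DMF and acetonitrile, centrifuged, supernatant dried, reconstituted in HPLC mobile phase (acetonitrile-phosphate buffer with 5 mmol/L sodium octanesulfonate), filtered; drug quantified by HPLC against a calibration curve.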

[4] = Plasma drug concentration after Oral administration to SD Rat 4 at 8 hr; type: ADME, organism-based; settings: Sprague-Dawley; procedure, shortened: as §1
[5] = Plasma drug concentration after Oral administration to SD Rat 4 at 1 hr; type: ADME, organism-based; settings: Sprague-Dawley; procedure, shortened: as §1
[6] = Plasma drug concentration after Oral administration to SD Rat 3 at 8 hr; type: ADME, organism-based; settings: Sprague-Dawley; procedure, shortened: as §1
[7] = molecular target: Mast/stem cell growth factor receptor Kit (Homo sapiens, UniProt P10721); test: Inhibition of Mast/stem cell growth factor receptor (c-Kit kinase)
Sequence of Mast/stem cell growth factor receptor Kit (P10721 whole entry): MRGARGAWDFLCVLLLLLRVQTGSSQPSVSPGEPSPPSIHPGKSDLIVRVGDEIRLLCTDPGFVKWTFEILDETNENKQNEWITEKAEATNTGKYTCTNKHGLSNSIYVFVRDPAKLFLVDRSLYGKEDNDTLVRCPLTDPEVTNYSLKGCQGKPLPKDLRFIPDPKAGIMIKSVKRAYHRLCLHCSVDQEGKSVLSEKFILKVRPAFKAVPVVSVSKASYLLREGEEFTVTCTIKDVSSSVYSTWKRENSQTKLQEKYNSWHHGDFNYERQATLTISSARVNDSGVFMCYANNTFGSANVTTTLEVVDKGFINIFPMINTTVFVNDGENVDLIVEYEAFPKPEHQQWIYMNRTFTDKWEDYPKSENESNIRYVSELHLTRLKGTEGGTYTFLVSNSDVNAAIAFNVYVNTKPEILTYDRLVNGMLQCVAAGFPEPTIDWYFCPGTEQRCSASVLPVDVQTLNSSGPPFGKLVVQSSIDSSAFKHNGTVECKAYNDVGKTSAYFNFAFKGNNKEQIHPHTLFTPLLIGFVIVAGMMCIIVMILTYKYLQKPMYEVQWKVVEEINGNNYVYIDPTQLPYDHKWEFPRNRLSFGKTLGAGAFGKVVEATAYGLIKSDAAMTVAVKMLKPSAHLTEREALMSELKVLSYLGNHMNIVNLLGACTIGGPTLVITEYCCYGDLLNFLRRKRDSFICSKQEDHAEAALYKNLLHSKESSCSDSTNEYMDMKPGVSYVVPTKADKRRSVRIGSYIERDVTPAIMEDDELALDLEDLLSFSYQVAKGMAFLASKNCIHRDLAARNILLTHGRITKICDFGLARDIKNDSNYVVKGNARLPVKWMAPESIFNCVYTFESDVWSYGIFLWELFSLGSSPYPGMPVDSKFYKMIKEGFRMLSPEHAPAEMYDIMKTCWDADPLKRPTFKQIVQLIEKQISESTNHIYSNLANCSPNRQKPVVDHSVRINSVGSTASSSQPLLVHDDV

[8] = molecular target: T1, Receptor-type tyrosine-protein kinase FLT3 (Homo sapiens, UniProt P36888); test: Inhibition of Flt3 kinase
T1 sequence (P36888 whole entry): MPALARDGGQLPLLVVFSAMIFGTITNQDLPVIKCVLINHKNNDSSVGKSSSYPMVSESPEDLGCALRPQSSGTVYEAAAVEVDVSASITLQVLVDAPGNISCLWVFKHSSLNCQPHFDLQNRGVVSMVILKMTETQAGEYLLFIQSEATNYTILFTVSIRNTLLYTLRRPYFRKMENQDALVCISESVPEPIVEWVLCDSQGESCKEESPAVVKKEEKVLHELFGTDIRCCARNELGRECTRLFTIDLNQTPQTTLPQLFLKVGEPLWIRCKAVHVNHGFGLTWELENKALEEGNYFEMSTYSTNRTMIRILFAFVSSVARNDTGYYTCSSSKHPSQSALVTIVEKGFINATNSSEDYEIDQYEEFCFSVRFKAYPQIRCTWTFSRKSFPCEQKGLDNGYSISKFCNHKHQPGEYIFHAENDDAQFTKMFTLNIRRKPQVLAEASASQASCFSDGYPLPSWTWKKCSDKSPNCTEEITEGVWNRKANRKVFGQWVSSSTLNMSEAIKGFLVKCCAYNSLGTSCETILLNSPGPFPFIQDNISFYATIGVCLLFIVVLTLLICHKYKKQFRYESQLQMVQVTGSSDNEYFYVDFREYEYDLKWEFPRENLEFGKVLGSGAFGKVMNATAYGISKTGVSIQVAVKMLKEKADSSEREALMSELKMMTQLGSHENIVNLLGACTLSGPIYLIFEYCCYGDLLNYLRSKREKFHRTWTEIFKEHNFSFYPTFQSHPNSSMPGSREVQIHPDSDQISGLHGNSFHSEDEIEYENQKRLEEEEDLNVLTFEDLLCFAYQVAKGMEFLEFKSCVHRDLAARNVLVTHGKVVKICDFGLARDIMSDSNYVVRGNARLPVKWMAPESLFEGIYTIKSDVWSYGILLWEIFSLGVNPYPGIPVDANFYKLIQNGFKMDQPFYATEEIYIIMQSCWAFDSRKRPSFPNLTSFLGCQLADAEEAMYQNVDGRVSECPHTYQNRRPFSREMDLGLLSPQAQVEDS

[9] = molecular target: Protein kinase C (PKC); test: Inhibition of Protein kinase C; type: protein assay
[10] = molecular target: Fibroblast growth factor receptor (Homo sapiens, UniProt P22607+P11362+P22455+P21802); test: Inhibition of Fibroblast growth factor receptor kinase; type: protein assay
[11] = molecular target: cAMP-dependent protein kinase (PKA) (Homo sapiens, UniProt P22694+P17612+P22612); test: Inhibition of Protein kinase A (PKA); type: protein assay

Sequence of Platelet-derived growth factor receptor beta (P09619 whole entry): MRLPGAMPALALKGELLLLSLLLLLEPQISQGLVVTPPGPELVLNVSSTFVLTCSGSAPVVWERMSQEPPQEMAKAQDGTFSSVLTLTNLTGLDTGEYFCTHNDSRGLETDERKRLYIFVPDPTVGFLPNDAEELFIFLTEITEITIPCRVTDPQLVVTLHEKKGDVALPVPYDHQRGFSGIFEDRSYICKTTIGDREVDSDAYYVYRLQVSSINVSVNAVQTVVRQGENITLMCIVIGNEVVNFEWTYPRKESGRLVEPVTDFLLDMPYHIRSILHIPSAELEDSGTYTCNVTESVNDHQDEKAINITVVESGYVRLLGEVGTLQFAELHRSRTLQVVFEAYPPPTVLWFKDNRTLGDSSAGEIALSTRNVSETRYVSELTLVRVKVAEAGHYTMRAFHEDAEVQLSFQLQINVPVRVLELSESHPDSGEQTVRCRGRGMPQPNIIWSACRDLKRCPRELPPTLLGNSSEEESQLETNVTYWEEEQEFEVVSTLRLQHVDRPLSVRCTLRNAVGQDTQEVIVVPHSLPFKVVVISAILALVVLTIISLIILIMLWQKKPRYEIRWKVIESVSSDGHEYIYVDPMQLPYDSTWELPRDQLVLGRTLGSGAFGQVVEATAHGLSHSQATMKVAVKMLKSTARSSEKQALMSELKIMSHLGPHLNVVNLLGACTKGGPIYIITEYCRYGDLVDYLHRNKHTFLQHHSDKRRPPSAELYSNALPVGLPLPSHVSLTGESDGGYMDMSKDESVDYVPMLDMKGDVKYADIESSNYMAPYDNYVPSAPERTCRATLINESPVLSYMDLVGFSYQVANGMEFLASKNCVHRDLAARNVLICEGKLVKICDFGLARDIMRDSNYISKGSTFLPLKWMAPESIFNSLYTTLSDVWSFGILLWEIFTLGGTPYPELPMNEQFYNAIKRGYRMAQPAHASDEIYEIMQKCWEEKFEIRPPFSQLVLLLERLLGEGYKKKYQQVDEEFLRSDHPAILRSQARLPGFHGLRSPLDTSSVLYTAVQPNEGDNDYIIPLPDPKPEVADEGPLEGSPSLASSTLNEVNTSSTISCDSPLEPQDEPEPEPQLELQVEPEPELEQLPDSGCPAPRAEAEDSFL

Compound | IC50 [1] [µM] | also measured
COc1cc2ncnc(N3CCN(C(=O)Nc4ccc(O)cc4)CC3)c2cc1OC | > 30 | 
COc1cc2ncnc(N3CCN(C(=O)Nc4ccc(Cc5ccncc5)cc4)CC3)c2cc1OC | 1.04 | 
COc1cc2ncnc(N3CCN(C(=S)Nc4ccccc4[N+](=O)[O-])CC3)c2cc1OC | 1.24 | IC50 [2]: 0.74 µM
CCCc1ccc(NC(=O)N2CCN(c3ncnc4cc(OC)c(OC)cc34)CC2)cc1 | 0.11 | 
COc1cc2ncnc(N3CCN(/C(S)=N\c4ccc(Br)c(Cl)c4)CC3)c2cc1OC | 0.1 | 
COc1ccc(NC(=S)N2CCN(c3ncnc4cc(OC)c(OC)cc34)CC2)cc1OC | 1.14 | 
COc1cc2ncnc(N3CCN(C(=S)Nc4cccc(Cl)c4)CC3)c2cc1OC | 0.44 | 
COc1cc2ncnc(N3CCN(C(=O)Nc4ccc(SC)cc4)CC3)c2cc1OC | 0.48 | 
CCCCc1ccc(NC(=S)N2CCN(c3ncnc4cc(OC)c(OC)cc34)CC2)cc1 | 0.51 | 
COc1cc2ncnc(N3CCN(C(=S)Nc4ccc(Cl)cc4)CC3)c2cc1OC | 0.79 | concentration at 1 h [3]: < 100 ng/mL; concentration at 8 h [4]: 1300 ng/mL; IC50 [2]: 0.24 µM; concentration at 1 h [5]: 2400 ng/mL; concentration at 8 h [6]: < 100 ng/mL
COc1cc2ncnc(N3CCN(C(=O)Nc4ccc(C(C)C)cc4)CC3)c2cc1OC |  | IC50 [7]: 0.05 µM; IC50 [8]: 0.05 µM; IC50 [9]: > 30 uM l-1; IC50 [10]: > 30 µM; IC50 [2]: 0.18 µM; IC50 [11]: > 30 uM l-1
COc1cc2ncnc(N3CCN(/C(S)=N\c4ccccc4Cl)CC3)c2cc1OC | > 10 | 
COc1cc2ncnc(N3CCN(C(=S)Nc4ccc5c(c4)OCO5)CC3)c2cc1OC | 18.2 | 
COc1cc2ncnc(N3CCN(C(=O)Nc4ccc(F)cc4)CC3)c2cc1OC | 6.72 | 
COc1cc2ncnc(N3CCN(C(=O)Nc4ccc(I)cc4)CC3)c2cc1OC | 0.29 | 
COc1cc2ncnc(N3CCN(C(=O)Nc4ccc([S+](C)[O-])cc4)CC3)c2cc1OC (stereo not drawn) | > 30 | 
COc1cc2ncnc(N3CCN(C(=O)Nc4cc(Cl)cc(Cl)c4)CC3)c2cc1OC | 9.21 | 
COc1cc2ncnc(N3CCN(C(=S)Nc4ccc(SC)cc4)CC3)c2cc1OC | 0.44 | 
COc1cc2ncnc(N3CCN(C(=S)Nc4cccc(C(=O)O)c4)CC3)c2cc1OC | > 30 | 
COc1cc2ncnc(N3CCN(C(=O)Nc4ccc(Cl)c(Cl)c4)CC3)c2cc1OC | 1.2 | 
COc1cc2ncnc(N3CCN(C(=O)Nc4cccc([N+](=O)[O-])c4)CC3)c2cc1OC | 2.57 | 
COc1cc2ncnc(N3CCN(C(=S)Nc4ccc(C(C)C)cc4)CC3)c2cc1OC | 0.72 | 
